Sampled rows, rich in hits. Any-hit rate of the full collection: about 2.1%.
C2C12 statin = suppressors of simvastatin-induced myotoxicity in C2C12 myotubes; ATP luminescence, 48 h; scaled: DMSO 0, geranylgeraniol control 100; rescue of ATP level, % at 7.49 µM; 330,000 tested, 0.78% active;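 active = mean ATP rescue above about 67%, or every replicate alone reaching that limit, limit read from the data, passing the limit was not always enough; inconclusive = no clear call, values can overlap the other calls; inactive = mean under the limit and some replicate under it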;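 note: myotubes were challenged with 10 µM simvastatin during compound exposure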
DENV2 CPE = DENV2-induced cell death inhibition; 350,000 tested, 1.7% active; DENV2-infected cells, cytopathic effect rescue, plate reader; CPE inhibition, % at 9.99 µM; in the data active = CPE inhibition above about 20%, passing the limit was not always enough; inconclusive = no clear call, values can overlap the other calls; tested in BHK-21 cells
Cneo AK release = causes C. neoformans cell lysis. adenylate kinase release luminescence, 4 h; normalised: neutral wells 0, clomiphene wells 100. AID 651654. 360,000 tested, 0.2% active. lysis activity, % at 15 µM;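 active = mean lysis activity across replicates of at least 80%, whatever share of replicates individually reach that level; inactive = mean lysis activity below 80%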
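Signal: Adenylate kinase release luminescence | Assay system: Log-phase Cryptococcus neoformans yeast cells | Input: Cells at 5 × 10^6 per mL | Buffer or medium: Fresh YPD growth medium | Compound: Single dose | Schedule: Static 4 h at 37 °C with compound, 1 h detection | Controls: Clomiphene | Read-out: Luminescence rise reflecting yeast cell lysis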
XiGFP reactiv = reactivates the inactive X chromosome in mouse fibroblasts; activation, % at 7.58 µM; XiGFP mouse fibroblasts, % GFP-positive cells imaging, 3 d; cells co-treated with 5-aza-dC sensitizer; scaled so ellipticine positive control = 100%; 360,000 tested, 0.055% active;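 active = mean normalized replicate activation at least 10% and every replicate at or above 10%; inconclusive = only one of the two criteria met; inactive = mean below 10% and not all replicates reach 10%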
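System: XiGFP fibroblasts, SV40-immortalized. Medium: DMEM plus 5-aza-dC sensitizer. Doses: single point. Timing: 3 d treatment, 15 min room-temperature fixation. Control set: ellipticine 6 µM.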
Numbers stand for hits; . = inactive; ? = inconclusive; / = no result shown; ! = not confirmed by another sample.

SMILES	C2C12 statin	DENV2 CPE	Cneo AK release	XiGFP reactiv
COc1ccc(C2Nc3ccccc3C(=O)N2Cc2ccccc2)cc1 (stereo unspecified)	.	.	.	.
COc1ccc(NC(=O)Nc2ccc3c(c2)C(=O)N([C@@H](C)CO)C[C@@H](C)[C@@H](CN(C)Cc2ccccc2)OCCCC[C@H](C)O3)cc1	/	42	.	.
CCCCCCN1CCN(C2CN(Cc3ccc(F)cc3)S(=O)(=O)C2)CC1 (stereo unspecified)	.	30.8	.	/
C[C@H]1CN([C@@H](C)CO)C(=O)Cc2cc(NC(=O)CCCCCC(=O)Nc3ccccc3N)ccc2O[C@H]1CN(C)Cc1ccc(Oc2ccccc2)cc1	104	?	.	.
Cc1ccccc1S(=O)(=O)N1CC[C@@H]2[C@@H](CO)Nc3ccc(-c4cccc(C#N)c4)cc3[C@@H]21	.	64.6	.	.
O=C1C(C=NCCN2CCOCC2)=C(O)c2ccccc21	.	/	.	.
COC(=O)N(C)C[C@H]1OCc2cn(nn2)CCCC(=O)N([C@@H](C)CO)C[C@@H]1C	.	.	83.8!	.
Cc1cc2cc(C#N)c(SCC(=O)Nc3nonc3C)nc2cc1C	.	.	.	.
Cc1n[nH]c2ccccc2c1=O	.	.	.	.
O=S(=O)(NC1=NCCC1)c1ccc(F)cc1	107	/	.	/
CC(C)CC(=O)NC(=S)NCCc1ccccc1	.	/	.	/
C[C@@H]1CCCCO[C@@H](CN(C)S(=O)(=O)c2ccc(Cl)cc2)[C@@H](C)CN([C@@H](C)CO)C(=O)c2cc(NS(=O)(=O)c3cccs3)ccc2O1	/	.	.	.
COc1cccc(CNc2ccc(S(N)(=O)=O)cc2)c1OCc1ccccc1F	/	.	/	.
Cc1ccc(S(=O)(=O)N(C)C[C@H]2OCc3cnnn3CCCC(=O)N([C@@H](C)CO)C[C@@H]2C)cc1	.	?	.	.
CCN(C(=O)c1ccc2c(SCC(=O)O)c3c(nc2c1)CCC3)c1cc(Cl)ccc1OC	.	50	.	.
COc1ccc(S(=O)(=O)Nc2ccc3c(c2)C(=O)N([C@@H](C)CO)C[C@H](C)[C@H](CN(C)S(=O)(=O)c2ccc(F)cc2)OCCCC[C@H](C)O3)cc1	174	.	.	.
COCC(=O)N1CC2(C1)CN(Cc1cccc(Cl)c1)[C@@H](CO)c1[nH]c3cc(OC)ccc3c12	/	.	/	.
CCOC(=O)c1ccc2c(c1)nc(-c1ccccn1)n2CC	.	.	.	.
O=C(C[C@H]1C=C[C@@H](NC(=O)c2ccc(F)cc2)[C@@H](CO)O1)NCc1ccncn1	.	.	.	.
CC(=O)c1ccc(Nc2nc(C(N)C3CCCCC3)cs2)cc1 (stereo unspecified)	.	.	.	.
C[C@@H]1CCCCO[C@@H](CN(C)S(=O)(=O)c2cccs2)[C@H](C)CN([C@@H](C)CO)C(=O)c2cc(NC(=O)Nc3ccc(F)cc3)ccc2O1	84	.	.	.
C[C@@H]1CN([C@H](C)CO)C(=O)c2cccc(NS(=O)(=O)c3cccs3)c2O[C@@H]1CN(C)Cc1ccc(-c2ccccc2)cc1	70	.	.	.
CCOc1cc(C)c(Cl)cc1S(=O)(=O)N(C)C	.	/	.	/
CC(=O)N[C@H]1CC[C@H](CCNC(=O)C2CCCC2)O[C@H]1CO	.	.	.	.
Cc1ccc(S(=O)(=O)N(C)C[C@@H]2OCCCC[C@@H](C)Oc3ccc(NS(C)(=O)=O)cc3C(=O)N([C@@H](C)CO)C[C@H]2C)cc1	/	36	.	.
SMILES	C2C12 statin	DENV2 CPE	Cneo AK release	XiGFP reactiv
C[C@H](CO)N1C[C@H](C)[C@@H](CN(C)S(=O)(=O)c2ccccc2)Oc2ccc(NC(=O)Nc3ccc(F)cc3)cc2C1=O	.	?	.	.
O=C(c1ccccc1)N1C[C@@H]2[C@H](c3ccccc31)[C@H](CO)N2C(=O)c1cccc(F)c1	.	25.8	.	.
COC(=O)c1ccc(C2CC(=O)NC3=C2C(=O)CCC3)cc1 (stereo unspecified)	113.9	/	.	/
C[C@H]1CN([C@@H](C)CO)S(=O)(=O)c2ccc(C#CC3CCCC3)cc2O[C@@H]1CN(C)C	.	.	.	.
COc1cccc(-c2cnc3c(NC(C)=O)cc(-c4ccc(OC)c(OC)c4)cn23)c1	.	.	.	.
CC(=O)OC1CCC2C3CCC4=CC(=O)CCC4(C)C3CCC2(C)[C@]1(C)O (stereo partly specified)	.	105.7	.	.
CCOc1cc(CNCCN2CCOCC2)ccc1OCc1ccccc1Cl	.	28.9	.	.
C[C@@H]1CN([C@@H](C)CO)C(=O)c2cccc(NC(=O)c3cnccn3)c2O[C@@H]1CN(C)S(=O)(=O)c1ccc(F)cc1	.	.	/	.
C[C@@H]1CCCCO[C@@H](CN(C)C(=O)Nc2ccc3c(c2)OCO3)[C@@H](C)CN([C@@H](C)CO)C(=O)c2cc(NC(=O)C3CCCCC3)ccc2O1	/	.	.	.
O=C(C[C@H]1C[C@H]2c3cc(NC(=O)Nc4ccccc4)ccc3O[C@H]2[C@H](CO)O1)NCc1ccncc1	.	62	.	.
C=CCC[C@H](Cc1ccc(F)cc1)C(=O)OC[C@@H](Cc1c[nH]c2ccccc12)NC(=O)[C@@H](CC=C)CC(=O)N(CCO)Cc1ccccc1	.	20.9	.	.
CC=Cc1ccc2n(c1=O)C[C@@H]1[C@@H](CO)[C@H](C(=O)NCC(F)(F)F)[C@H]2N1C(=O)C1CC1 (mixture of isomers)	.	?	.	.
CNC[C@H]1OCCCC[C@@H](C)Oc2ccc(NC(=O)Cc3ccccc3)cc2C(=O)N([C@@H](C)CO)C[C@H]1C	.	.	.	.
CC(=O)N1[C@@H]2Cn3c(ccc(C4=CCCCC4)c3=O)[C@H]1[C@@H](C(=O)N[C@@H](C)c1ccccc1)[C@@H]2CO	.	.	.	.
CC12CCC(=O)N1C(C(=O)Nc1nc(-c3ccccc3)cs1)CS2 (stereo unspecified)	/	29	/	.
O=C(N/N=C/c1cc([N+](=O)[O-])ccc1O)NC12CC3CC(CC(C3)C1)C2	/	.	/	.
CNC[C@@H]1Oc2ccc(NS(=O)(=O)c3ccc(Cl)cc3)cc2CC(=O)N([C@H](C)CO)C[C@@H]1C	.	.	.	.
CNC[C@H]1OCCCC[C@H](C)Oc2ccc(NC(=O)Cc3ccccc3)cc2C(=O)N([C@H](C)CO)C[C@@H]1C	.	.	108.2	.
O=C(C1CCCN(S(=O)(=O)c2cccnc2)C1)N1CCN(c2ccccn2)CC1 (stereo unspecified)	.	87.2	.	.
CC1(C)OC2OC(C(=O)N/N=C/c3ccccc3F)C3OC(C)(C)OC3C2O1 (stereo unspecified)	103	.	.	.
COc1ccc(OC)c(S(=O)(=O)N2CCN(c3ncccn3)CC2)c1	.	.	.	.
CC1=NN(c2ccccc2)C(c2ccco2)C1 (stereo unspecified)	.	.	.	.
COc1ccccc1NC(=O)CN1CCOCC1	.	74.9	.	.
CO[C@@H](CN(C)Cc1cc(F)ccc1F)[C@@H](C)CN([C@H](C)CO)S(=O)(=O)c1ccc(F)cc1	.	.	102	/

From PubChem BioAssay
